Drawing on ChEMBL document CHEMBL1138144 (J Med Chem, 2006), this text covers IC50 and Ki for 18 compounds.

Each structure is given as a SMILES string.

The target in assay [1] is T1, Sodium-dependent dopamine transporter (Homo sapiens, UniProt Q01959). The assay can be described thus: Inhibition of [3H] dopamine uptake into human DAT expressed in HEK293 cells. Type of assay: functional, cell-based. The method, boiled down: (§1)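 Confluent HEK293 cells expressing hDAT or hSERT, scraped into Krebs-HEPES. Preincubated 10 min at 25°C with compound (0.1% DMSO final). Uptake started with [3H]dopamine or [3H]serotonin (20 nM final) and stopped after 10 min by filtration on PEI-soaked GF/C filters. Non-specific uptake: 5 µM mazindol (DAT) or 5 µM imipramine (SERT). IC50 from triplicate 6-concentration curves, 2–3 independent determinations.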

The target of assay [2] is T1, Sodium-dependent dopamine transporter. Briefly: Displacement of [125I]RTI-55 from human DAT expressed in HEK293 cells. Format: cell-based. The method in brief: (§2)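 Membranes from HEK293 cells expressing hDAT or hSERT, grown to 80% confluence, lysed in 2 mM HEPES/1 mM EDTA, spun and resuspended in 0.32 M sucrose. About 10–15 µg protein preincubated 10 min with compound in Krebs-HEPES pH 7.4 (0.1% DMSO final). Filtered on GF/C. Non-specific binding: 5 µM mazindol (DAT) or 5 µM imipramine (SERT). Duplicates, 2–3 experiments, IC50 converted to Ki by Cheng-Prusoff.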
(Displacement assays read how much labelled ligand stays bound in the presence of the test substance.)

Assay [3] addresses T2, Sodium-dependent serotonin transporter (Homo sapiens, UniProt P31645). The assay can be described thus: Displacement of [125I]RTI-55 from human SERT expressed in HEK293 cells. Format: cell-based. The method, boiled down:
as §2

Assay [4] deals with T3, Sodium-dependent noradrenaline transporter (Homo sapiens, UniProt P23975). Briefly: Inhibition of [3H] norepinephrine uptake into human NET expressed in HEK293 cells. Format: functional, cell-based.
For assay [5], the target named is T3, Sodium-dependent noradrenaline transporter. The assay can be described thus: Displacement of [125I]RTI-55 from human NET expressed in HEK293 cells. Format: cell-based.
The target of assay [6] is T2, Sodium-dependent serotonin transporter. The assay can be described thus: Inhibition of [3H] serotonin uptake into human SERT expressed in HEK293 cells. Type of assay: functional, cell-based. The method, boiled down:
as §1

T3 sequence (P23975 whole entry): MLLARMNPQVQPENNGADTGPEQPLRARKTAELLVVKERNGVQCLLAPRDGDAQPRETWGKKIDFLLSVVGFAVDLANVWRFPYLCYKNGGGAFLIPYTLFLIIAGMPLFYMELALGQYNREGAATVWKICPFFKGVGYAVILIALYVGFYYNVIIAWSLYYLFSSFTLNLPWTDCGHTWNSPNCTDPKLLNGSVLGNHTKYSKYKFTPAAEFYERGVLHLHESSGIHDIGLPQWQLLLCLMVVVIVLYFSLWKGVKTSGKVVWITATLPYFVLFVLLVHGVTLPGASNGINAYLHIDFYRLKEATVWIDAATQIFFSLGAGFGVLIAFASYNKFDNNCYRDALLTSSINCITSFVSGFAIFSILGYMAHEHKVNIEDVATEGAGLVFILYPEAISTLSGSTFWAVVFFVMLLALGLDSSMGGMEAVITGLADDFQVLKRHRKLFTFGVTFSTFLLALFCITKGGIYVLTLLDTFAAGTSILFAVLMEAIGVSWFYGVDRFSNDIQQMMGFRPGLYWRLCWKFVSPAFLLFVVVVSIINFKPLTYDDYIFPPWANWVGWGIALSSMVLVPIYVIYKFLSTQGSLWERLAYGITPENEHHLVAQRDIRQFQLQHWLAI
T2 sequence (P31645 whole entry): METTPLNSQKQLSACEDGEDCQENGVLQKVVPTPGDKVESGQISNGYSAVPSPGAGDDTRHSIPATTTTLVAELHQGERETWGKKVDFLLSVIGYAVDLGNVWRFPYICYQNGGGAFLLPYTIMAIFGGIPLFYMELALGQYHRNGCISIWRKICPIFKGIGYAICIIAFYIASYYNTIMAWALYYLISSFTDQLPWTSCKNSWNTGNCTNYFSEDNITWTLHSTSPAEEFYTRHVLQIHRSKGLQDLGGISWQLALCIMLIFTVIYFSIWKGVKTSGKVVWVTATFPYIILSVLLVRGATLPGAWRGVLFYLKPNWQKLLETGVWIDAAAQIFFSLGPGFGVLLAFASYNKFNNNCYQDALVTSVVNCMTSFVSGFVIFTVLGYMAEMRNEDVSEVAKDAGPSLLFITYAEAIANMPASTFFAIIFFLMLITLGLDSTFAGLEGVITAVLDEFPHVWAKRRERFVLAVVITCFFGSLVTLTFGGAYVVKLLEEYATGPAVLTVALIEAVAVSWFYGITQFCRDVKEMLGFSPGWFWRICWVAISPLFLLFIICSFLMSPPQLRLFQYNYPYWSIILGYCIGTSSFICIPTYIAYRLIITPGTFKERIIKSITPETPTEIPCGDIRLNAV
T1 sequence (Q01959 whole entry): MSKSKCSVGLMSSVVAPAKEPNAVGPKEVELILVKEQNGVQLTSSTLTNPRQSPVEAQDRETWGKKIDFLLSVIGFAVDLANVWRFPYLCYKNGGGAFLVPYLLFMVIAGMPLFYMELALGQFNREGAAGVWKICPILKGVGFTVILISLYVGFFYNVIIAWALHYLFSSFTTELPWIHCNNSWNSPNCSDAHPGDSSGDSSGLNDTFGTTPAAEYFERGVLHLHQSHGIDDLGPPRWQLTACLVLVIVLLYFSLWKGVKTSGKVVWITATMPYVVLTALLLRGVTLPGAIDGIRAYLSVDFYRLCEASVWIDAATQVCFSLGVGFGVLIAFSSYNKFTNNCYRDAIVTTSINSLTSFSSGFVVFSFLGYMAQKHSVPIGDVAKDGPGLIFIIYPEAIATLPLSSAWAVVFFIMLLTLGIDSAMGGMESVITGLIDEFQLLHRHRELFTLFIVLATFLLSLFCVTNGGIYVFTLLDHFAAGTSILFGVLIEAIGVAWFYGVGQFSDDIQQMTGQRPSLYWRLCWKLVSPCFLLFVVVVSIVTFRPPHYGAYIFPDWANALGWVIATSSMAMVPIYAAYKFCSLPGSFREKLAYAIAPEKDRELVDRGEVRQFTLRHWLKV

One may read the IC50 as the concentration needed to halve the response being measured. A lower IC50 goes with higher potency. Broadly, the Ki is a dissociation constant, usually derived from enzyme kinetics or from competition with a known ligand. Higher therefore signals weaker binding. As for `CCCC(C(=O)c1cccc(I)c1)N1CCCC1` (centres undefined), the half-maximal inhibitory concentration (IC50) in assay [1] was 0.052 µM; in assay [4], 0.081 µM; in assay [6] it was 1.07 µM. Also, the Ki in assay [2] turned out to be 0.109 µM; in assay [3], 1.4 µM; in assay [5], 0.67 µM.
Take `CCCC(C(=O)c1ccccc1)N1CCCC1` (centres undefined): the half-maximal inhibitory concentration (IC50) came to 0.0523 µM in assay [1] and 0.056 µM in assay [4]. Further, the results for the Ki in assay [2], in assay [3] and in assay [5] were 0.0337 µM, above 10 µM and 0.199 µM, respectively.
Consider `Cc1ccc(C(=O)C(CC(C)C)N2CCCC2)cc1` (centres undefined), for which the IC50 in assay [1] was 0.0059 µM; in assay [4], 0.018 µM; in assay [6] it was 2.04 µM. The results for the Ki in assay [2], in assay [3] and in assay [5] were 0.0137 µM, 2.87 µM and 0.259 µM, respectively.
With `C#CCC(C(=O)c1ccc(C)cc1)N1CCCC1` (centres undefined), the concentration for half-maximal inhibition (IC50) in assay [1] turned out to be 0.231 µM; in assay [4], 0.35 µM. Besides, the inhibitory constant (Ki) in assay [2] was 2.31 µM; in assay [3] it was above 10 µM; in assay [5], 4.1 µM.
For the compound `C=CCC(C(=O)c1ccc(C)cc1)N1CCCC1` (centres undefined), the IC50 was found to be 0.055 µM in assay [1] and 0.088 µM in assay [4]. The Ki in assay [2] was 0.0905 µM; in assay [3], above 10 µM; in assay [5], 1.4 µM.
Consider `CCCC(C(=O)c1ccc(C#N)cc1)N1CCCC1` (centres undefined), for which, in assay [1], it took 1 µM to reach half-maximal inhibition (IC50). Further, the inhibition constant Ki in assay [2] was 5.9 µM; in assay [3] it was above 10 µM; in assay [5], above 10 µM.
`CCCC(C(=O)c1ccc(-c2cccn2C)cc1)N1CCCC1` (centres undefined) returned a half-inhibitory concentration (IC50) in assay [1] of 5.4 µM. The figures for the Ki in assay [2], in assay [3] and in assay [5] were 3.85 µM, above 10 µM and above 10 µM, respectively.
For `CCCC(C(=O)c1ccc(I)cc1)N1CCCC1` (centres undefined), the IC50 came out at 0.032 µM in assay [1], 0.0465 µM in assay [4] and 0.197 µM in assay [6]. Also, the Ki was 0.0814 µM in assay [2], 0.301 µM in assay [3] and 0.31 µM in assay [5].
In the case of `CCCC(CN1CCCC1)C(=O)c1ccc(Cl)c(Cl)c1` (centres undefined), the IC50 in assay [1] amounted to 2.9 µM; in assay [6], 0.71 µM. Also, the Ki in assay [2] was 1.53 µM; in assay [3], 0.63 µM; in assay [5], above 10 µM.
`CCCC(C(=O)c1ccc(C(=O)OC)cc1)N1CCCC1` (centres undefined): the half-inhibitory concentration (IC50) was 0.154 µM in assay [1] and 2.35 µM in assay [6]. Moreover, the values for the inhibitory constant (Ki) in assay [2], in assay [3] and in assay [5] were 0.36 µM, 3.65 µM and 1.14 µM, respectively.
Regarding `CCCC(C(=O)c1ccc(O)c(O)c1)N1CCCC1` (centres undefined), the figures for the concentration for half-maximal inhibition (IC50) in assay [1] and in assay [4] were 0.042 µM and 0.0076 µM, respectively. Besides, the Ki in assay [2] is 0.084 µM; in assay [3], above 10 µM; in assay [5], 0.219 µM.
As to `CCCC(C(O)c1ccc(C)cc1)N1CCCC1` (mixture of isomers), the Ki in assay [2], in assay [3] and in assay [5] was above 10 µM in each case.
In the case of `CCCC(CN1CCCC1)C(=O)c1ccc(C)cc1` (centres undefined), the inhibitory constant (Ki) in assay [2] was above 10 µM; in assay [3], 4.1 µM; in assay [5] it was above 10 µM. The IC50 in assay [6] stood at 4.8 µM.
Turning to `CCC(C(=O)c1ccc(Cl)c(Cl)c1)N1CCCC1` (centres undefined), the inhibition constant (Ki) came out at 0.81 µM in assay [3] and 0.262 µM in assay [5]. Moreover, the IC50 amounted to 0.0185 µM in assay [4] and 0.441 µM in assay [6].
As to `CCC[C@H](C(=O)c1ccc(C)cc1)N1CCCC1`, inhibition in assay [1] was half-maximal at 1.79 µM (IC50). Besides, the inhibition constant (Ki) in assay [3] and in assay [5] was above 10 µM in each case.
For the compound `CCCC(C(=O)c1ccc(CO)cc1)N1CCCC1` (centres undefined), the IC50 stood at 0.0443 µM in assay [1] and 0.0124 µM in assay [4]. For the same compound, the inhibitory constant (Ki) in assay [2] was 0.0487 µM; in assay [3] it was above 10 µM; in assay [5] it was 0.15 µM.
With `CCCC(C(=O)c1ccc(OC)c(OC)c1)N1CCCC1` (centres undefined), the inhibitory constant (Ki) in assay [2] is above 10 µM; in assay [3], 7.46 µM; in assay [5] it was above 10 µM. The compound further yielded a half-inhibitory concentration (IC50) in assay [6] of 1.54 µM.
Consider `CCCC(C(=O)c1ccc(F)cc1)N1CCCC1` (centres undefined), for which the values for the IC50 in assay [1] and in assay [4] were 0.185 µM and 0.171 µM, respectively. Further, the Ki in assay [2] was 0.082 µM; in assay [3], above 10 µM; in assay [5], 0.83 µM.
